Activity calls are given as the source filed them. The calls are words filed in the database; no cut-off is given here.
Experiments:
PC-3 = assay: Antiproliferative activity against human PC3 cells incubated for 48 to 72 hrs by MTT assay; assay type: functional, cell-based
In short: (§1)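 MTT assay. Cells were grown in DMEM with 10% heat-inactivated FBS at 37°C under 5% CO₂. They were seeded at 5000/well in 5% FBS DMEM for 24 h, then given compound in DMSO at 0.1, 1, 10 and 100 µmol/L for 72 h (the table footnote says 48 h). MTT was added for 4 h, formazan was dissolved in DMSO and read at 570 nm. IC₅₀ was from ≥3 independent runs; >100 μM was given if 50% inhibition was not reached.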

A549 = assay: Antiproliferative activity against human A549 cells incubated for 48 to 72 hrs by MTT assay; assay type: functional, cell-based; in short: as §1
SGC-7901 = assay: Antiproliferative activity against human SGC7901 cells incubated for 48 to 72 hrs by MTT assay; assay type: functional, cell-based; in short: as §1
MCF7 = assay: Antiproliferative activity against human MCF7 cells incubated for 48 to 72 hrs by MTT assay; assay type: functional, cell-based; in short: as §1
HepG2 [1] = assay: Antiproliferative activity against human HepG2 cells incubated for 48 to 72 hrs by MTT assay; assay type: functional, cell-based; in short: as §1
HepG2 [2] = assay: Induction of cell cycle arrest in human HepG2 cells assessed as accumulation at G0/G1 phase at 2 umol/L incubated for 12 hrs by propidium iodide staining based flow cytometry (reference value: 64.31%); assay type: functional
HepG2 [3] = assay: Induction of cell cycle arrest in human HepG2 cells assessed as accumulation at S phase at 2 umol/L incubated for 12 hrs by propidium iodide staining based flow cytometry (reference value: 25.28%); assay type: functional
HepG2 [4] = assay: Induction of cell cycle arrest in human HepG2 cells assessed as accumulation at G2/M phase at 2 umol/L incubated for 12 hrs by propidium iodide staining based flow cytometry (reference value: 10.41%); assay type: functional
HepG2 [5] = assay: Induction of cell cycle arrest in human HepG2 cells assessed as accumulation at G0/G1 phase at 2 umol/L incubated for 24 hrs by propidium iodide staining based flow cytometry (reference value: 64.31%); assay type: functional
HepG2 [6] = assay: Induction of cell cycle arrest in human HepG2 cells assessed as accumulation at S phase at 2 umol/L incubated for 24 hrs by propidium iodide staining based flow cytometry (reference value: 25.28%); assay type: functional
HepG2 [7] = assay: Induction of cell cycle arrest in human HepG2 cells assessed as accumulation at G2/M phase at 2 umol/L incubated for 24 hrs by propidium iodide staining based flow cytometry (reference value: 10.41%); assay type: functional
HepG2 [8] = assay: Induction of apoptosis in human HepG2 cells at 1 umol/L incubated for 24 hrs by Annexin V-FITC/propidium iodide staining based flow cytometry (reference value: 1.96%); assay type: functional
HepG2 [9] = assay: Induction of apoptosis in human HepG2 cells at 2 umol/L incubated for 24 hrs by Annexin V-FITC/propidium iodide staining based flow cytometry (reference value: 1.96%); assay type: functional
HepG2 [10] = assay: Induction of apoptosis in human HepG2 cells at 4 umol/L incubated for 24 hrs by Annexin V-FITC/propidium iodide staining based flow cytometry (reference value: 1.96%); assay type: functional
Mus musculus [11] = assay: Toxicity in Swiss mouse xenografted with […] assessed as increase in body weight at 15 mg/kg, ip dosed every day for 14 days; assay type: organism-based; settings: in vivo, 336 h
In short: (§2)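 Female Swiss mice (20-22 g) bearing subcutaneous […] (3×10⁶ cells, right flank) were dosed intraperitoneally daily with saline, 15 or 30 mg/kg, or 5-FU 20 mg/kg (n = 6) and killed on day 14. Body weight was recorded daily. Thymus and spleen indexes were calculated as organ weight divided by final body weight. Mean ± S.E.M.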

Mus musculus [12] = assay: Toxicity in Swiss mouse xenografted with […] assessed as effect on thymus index at 15 to 30 mg/kg, ip dosed every day for 14 days; assay type: organism-based; settings: in vivo, 336 h; in short: as §2
Mus musculus [13] = assay: Toxicity in Swiss mouse xenografted with […] assessed as effect on spleen index at 15 to 30 mg/kg, ip dosed every day for 14 days; assay type: organism-based; settings: in vivo, 336 h; in short: as §2
HepG2 [14] = assay: Induction of apoptosis in human HepG2 cells assessed as reduction in pro-caspase-3 protein expression at 1 to 8 umol/L incubated for 12 to 48 hrs by Western blot analysis; assay type: functional, cell-based
In short: (§3)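 Western blot. HepG2 cells were seeded at 5×10⁵/well with compound in 10% FBS at 37°C: 1, 2, 4 or 8 μM for 24 h, or 4 μmol/L over a time course. The vehicle was 0.5% DMSO. Cleared lysates were quantified by BCA and run on 10% SDS-PAGE, then transferred to PVDF. Membranes were blocked in 5% milk/TBST with primary antibodies at 1:2000 at 4°C, HRP secondary at 1:2000 for 2 h, and ECL detection. GAPDH served as loading control.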

HepG2 [15] = assay: Induction of apoptosis in human HepG2 cells assessed as reduction in pro-caspase-9 protein expression at 1 to 8 umol/L incubated for 12 to 48 hrs by Western blot analysis; assay type: functional, cell-based; in short: as §3
HepG2 [16] = assay: Induction of apoptosis in human HepG2 cells assessed as reduction in Bcl2 protein expression at 1 to 8 umol/L incubated for 12 to 48 hrs by Western blot analysis; assay type: functional, cell-based; in short: as §3
HepG2 [17] = assay: Induction of apoptosis in human HepG2 cells assessed as reduction in Bcl-XL protein expression at 1 to 8 umol/L incubated for 12 to 48 hrs by Western blot analysis; assay type: functional, cell-based; in short: as §3
HepG2 [18] = assay: Induction of apoptosis in human HepG2 cells assessed as reduction in Akt protein expression at 1 to 8 umol/L incubated for 12 to 48 hrs by Western blot analysis; assay type: functional, cell-based; in short: as §3
HepG2 [19] = assay: Induction of apoptosis in human HepG2 cells assessed as reduction in Bcl2 protein expression by Western blot analysis; assay type: functional, cell-based; in short: as §3
HepG2 [20] = assay: Induction of apoptosis in human HepG2 cells assessed as reduction in Bcl-XL protein expression by Western blot analysis; assay type: functional, cell-based; in short: as §3
HepG2 [21] = assay: Induction of apoptosis in human HepG2 cells assessed as increase in Bax protein expression by Western blot analysis; assay type: functional, cell-based; in short: as §3
HepG2 [22] = assay: Induction of apoptosis in human HepG2 cells incubated for 24 hrs by Annexin V-FITC/propidium iodide staining based flow cytometry (reference value: 1.96%); assay type: functional, cell-based
Heps (mouse) [23] = assay: Antitumour activity against murine HepS cells xenografted in Swiss mouse assessed as inhibition of tumor growth at 15 mg/kg, ip dosed every day for 14 days; settings: 336 h, read-out: TGI
Heps (mouse) [24] = assay: Antitumour activity against murine HepS cells xenografted in Swiss mouse assessed as inhibition of tumor growth at 30 mg/kg, ip dosed every day for 14 days; settings: 336 h, read-out: TGI
Heps (mouse) [25] = assay: Antitumour activity against murine HepS cells xenografted in Swiss mouse assessed as reduction in tumor size at 15 to 30 mg/kg, ip dosed every day for 14 days
HepG2 [26] = assay: Induction of apoptosis in human HepG2 cells assessed as increase in p53 protein expression at 1 to 8 umol/L incubated for 12 to 48 hrs by Western blot analysis
Heps (mouse) [27] = assay: Antitumour activity against murine HepS cells xenografted in Swiss mouse assessed as reduction in tumor weight at 15 to 30 mg/kg, ip dosed every day for 14 days

COc1c(O)cc2c(c1O)[C@@H]1O[C@H](COC(=O)/C=C/c3ccc(C#N)cc3)[C@@H](O)[C@H](O)[C@H]1OC2=O was tested, and the IC50 (PC-3) was 27 µM, the IC50 (A549) was 10.7 µM and the IC50 (SGC-7901) was 8.32 µM. For the same compound, the IC50 (MCF7) was 7.34 µM, the IC50 (HepG2 [1]) was 5.23 µM and the Activity (HepG2 [2]) was 57.64%. The Activity (HepG2 [3]) was 28.43%, the Activity (HepG2 [4]) was 13.93% and the Activity (HepG2 [5]) was 51.15%. The Activity (HepG2 [6]) was 19.92%, the Activity (HepG2 [7]) was 28.93% and the Activity (HepG2 [8]) was 5.58%. The Activity (HepG2 [9]) was 10.68%, the Activity (HepG2 [10]) was 20.68% and the Activity (Mus musculus [11]) was “Non-Toxic”. The Activity (Mus musculus [12]) was “Non-Toxic”, the Activity (Mus musculus [13]) was “Non-Toxic” and the Activity (HepG2 [14]) was “Active”. For the same compound, the Activity (HepG2 [15]) was “Active”, the Activity (HepG2 [16]) was “Active” and the Activity (HepG2 [17]) was “Active”. The Activity (HepG2 [18]) was “Active”, the Activity (HepG2 [19]) was “Dose-dependent effect” and the Activity (HepG2 [20]) was “Dose-dependent effect”. For the same compound, the Activity (HepG2 [21]) was “Dose-dependent effect”, the Activity (HepG2 [22]) was “Dose-dependent effect” and the inhibition in vivo at 15 mg/kg (Heps (mouse) [23]) was 45.4%. For the same compound, the inhibition in vivo at 30 mg/kg (Heps (mouse) [24]) was 61%, the Activity (Heps (mouse) [25]) was “Dose-dependent effect” and the Activity (HepG2 [26]) was “Active”. The Activity (Heps (mouse) [27]) was “Dose-dependent effect”.
